Results pooled from the literature.
≈ marks a conversion by molar mass, not a printed value.

SMILES | target or system | test | conditions | quantity | value
CC1=NN(CNC(=O)c2ccccc2)C(=O)C1=NNn1c(-c2ccccc2)nc2ccccc2c1=O | Trichophyton rubrum | microbial growth, broth dilution | – | MIC | 104 µM (≈ 49.8 µg/mL)
Cc1[nH]c(C)c(-c2ccc(OCCCCSc3ccncc3)cc2)c(=O)c1Br | HEK293 | cell growth or viability | – | IC50 | > 10 µM
Clc1ccccc1-c1ccc(CNCC2(N3CCCC3)COC2)o1 | GBM6 | cell growth or viability | 30 µM, 48 h | viability | 80.6%
c1cnc2nc(-c3ccc4c(c3)OCO4)c(NCCN3CCOCC3)n2c1 | Leishmania amazonensis | parasite growth, MTT | 72 h, promastigote | IC50 | > 100 µM
COc1ccc(Oc2ccc(-c3c(C)[nH]c(C)c(Cl)c3=O)cc2)cc1 | HEK293 | cell growth or viability | – | IC50 | > 10 µM
CC(C)(C)Nc1c(-c2ccc3c(c2)OCO3)nc2ncccn12 | Leishmania amazonensis | parasite growth, MTT | 72 h, promastigote | IC50 | > 100 µM
O=C(Nc1cccc(-c2cccc(-c3nc4ccccc4[nH]3)c2)c1)NC1CC1c1ccccc1 (stereo not shown) | HEK293 | cell growth or viability | – | IC50 | > 10 µM
O=C(Nc1ccccc1-c1ccc(F)c(F)c1)c1nccnc1C(F)(F)F | Rhizoctonia solani | microbial growth | – | EC50 | 0.2 µg/mL (≈ 0.527 µM)
COc1ccc([S+]([O-])c2ccc(OC)c(OC)c2OC)cc1 (stereo not shown) | Leishmania braziliensis | parasite growth, MTT | promastigote | IC50 | 15 µM
Cc1cccc2cc(CNCC3(N4CCCC4)COC3)cnc12 | T98G | cell growth or viability | 30 µM, 48 h | viability | 92.1%
COc1ccc(-c2nc3ncccn3c2NC(C)(C)CC(C)(C)C)cc1O | Leishmania amazonensis | parasite growth, MTT | 72 h, promastigote | IC50 | > 100 µM
Cc1[nH]c(C)c(C(F)(F)F)c(=O)c1-c1ccc(Oc2ccc(OC(F)(F)F)cc2)cc1 | HEK293 | cell growth or viability | – | IC50 | > 10 µM
O=C1NN=C(N=Cc2ccc(O)c(O)c2)C1=NNn1c(-c2ccccc2)nc2ccccc2c1=O | Trichophyton rubrum | microbial growth, broth dilution | – | MIC | 107 µM (≈ 50 µg/mL)
COc1ccc(Nc2c(-c3ccc4c(c3)OCO4)nc3ncccn23)cc1 | Leishmania amazonensis | parasite growth, MTT | 72 h, promastigote | IC50 | > 100 µM
COc1ccc(Sc2ccc(C)cc2)c(OC)c1OC | Leishmania braziliensis | parasite growth, MTT | 24 h, promastigote | IC50 | 40.3 µM
O=C1NN=C(N=Cc2ccc(O)cc2O)C1=NNn1c(-c2ccccc2)nc2ccccc2c1=O | Trichophyton rubrum | microbial growth, broth dilution | – | MIC | 53.5 µM (≈ 25 µg/mL)
